According to ChEMBL document CHEMBL1212799 (2010):
≈ marks a conversion by molar mass, not a printed value.

How the values were obtained:
Klebsiella pneumoniae [1] = assay: Antibacterial activity against Klebsiella pneumoniae isolate 377 in vitro pharmacodynamic model; assay type: functional
Summary of the method: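 Simulated peak 38.4 µg/ml, trough 3.04 µg/ml. CAMHB at 37°C, 10^6 CFU/ml from overnight culture, drug started at 0.5 h. Two treated models plus one growth control. Change in log10 CFU/ml over 24 h on blood agar. Detection limit 10^1 CFU/ml.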

Klebsiella pneumoniae [2] = assay: Antibacterial activity against Klebsiella pneumoniae isolate 351 in vitro pharmacodynamic model; assay type: functional
Summary of the method: (§1)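 Inoculum 10^6 CFU/ml; dosing began 0.5 h after inoculation. Two treated models plus one untreated control per isolate; blood-agar counts; change in log10 CFU/ml over 24 h (detection limit 10^1); drug levels checked by HPLC.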

Klebsiella pneumoniae [3] = assay: Antibacterial activity against Klebsiella pneumoniae isolate 361 in vitro pharmacodynamic model; assay type: functional; summary of the method: as §1
Klebsiella pneumoniae [4] = assay: fT>MIC in Klebsiella pneumoniae isolate 377 at 2 gram for every 8 hrs administered as 3 hrs infusion over 24 hrs in in vitro pharmcodynamic model; assay type: functional
Klebsiella pneumoniae [5] = assay: fT>MIC in Klebsiella pneumoniae isolate 328A at 2 gram for every 8 hrs administered as 3 hrs infusion over 24 hrs in in vitro pharmcodynamic model; assay type: functional
Summary of the method: (§2)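 Samples assayed by HPLC (linear 0.25–40 µg/ml). Time free drug stayed above the modal triplicate broth-microdilution MIC (CLSI) calculated for each 8-h interval.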

Klebsiella pneumoniae [6] = assay: fT>MIC in Klebsiella pneumoniae isolate 351 at 2 gram for every 8 hrs administered as 3 hrs infusion over 24 hrs in in vitro pharmcodynamic model; assay type: functional; summary of the method: as §2
Klebsiella pneumoniae [7] = assay: fT>MIC in Klebsiella pneumoniae isolate 354 at 2 gram for every 8 hrs administered as 3 hrs infusion over 24 hrs in in vitro pharmcodynamic model; assay type: functional; summary of the method: as §2
Klebsiella pneumoniae [8] = assay: fT>MIC in Klebsiella pneumoniae isolate 368 at 2 gram for every 8 hrs administered as 3 hrs infusion over 24 hrs in in vitro pharmcodynamic model; assay type: functional
Klebsiella pneumoniae [9] = assay: fT>MIC in Klebsiella pneumoniae isolate 353 at 2 gram for every 8 hrs administered as 3 hrs infusion measured over 0-8 hrs in in vitro pharmcodynamic model; assay type: functional, isoalte 353; summary of the method: as §2
Klebsiella pneumoniae [10] = assay: fT>MIC in Klebsiella pneumoniae isolate 375 at 2 gram for every 8 hrs administered as 3 hrs infusion measured over 0-8 hrs in in vitro pharmcodynamic model; assay type: functional
Pseudomonas aeruginosa [11] = assay: fT>MIC in Pseudomonas aeruginosa isolate 1177 at 2 gram for every 8 hrs administered as 3 hrs infusion measured over 0-8 hrs in in vitro pharmcodynamic model; assay type: functional
Klebsiella pneumoniae [12] = assay: fT>MIC in Klebsiella pneumoniae isolate 377 at 2 gram for every 8 hrs administered as 3 hrs infusion measured over 8-16 hrs in in vitro pharmcodynamic model; assay type: functional
Klebsiella pneumoniae [13] = assay: fT>MIC in Klebsiella pneumoniae isolate 368 at 2 gram for every 8 hrs administered as 3 hrs infusion measured over 8-16 hrs in in vitro pharmcodynamic model; assay type: functional
Pseudomonas aeruginosa [14] = assay: fT>MIC in Pseudomonas aeruginosa isolate 988 at 2 gram for every 8 hrs administered as 3 hrs infusion measured over 8-16 hrs in in vitro pharmcodynamic model; assay type: functional
Klebsiella pneumoniae [15] = assay: fT>MIC in Klebsiella pneumoniae isolate 357 at 2 gram for every 8 hrs administered as 3 hrs infusion measured over 16-24 hrs in in vitro pharmcodynamic model; assay type: functional; summary of the method: as §2
Klebsiella pneumoniae [16] = assay: fT>MIC in Klebsiella pneumoniae isolate 361 at 2 gram for every 8 hrs administered as 3 hrs infusion measured over 16-24 hrs in in vitro pharmcodynamic model; assay type: functional; summary of the method: as §2
Klebsiella pneumoniae [17] = assay: Antibacterial activity against Klebsiella pneumoniae isolate 354 assessed as reduction of bacterial count at 8 ug/ml within 6 hrs in vitro pharmacodynamic model; assay type: functional
Klebsiella pneumoniae [18] = assay: Antibacterial activity against Klebsiella pneumoniae isolate 375 assessed as reduction of bacterial count at 32 ug/ml within 6 hrs in vitro pharmacodynamic model; assay type: functional
Pseudomonas aeruginosa [19] = assay: Antibacterial activity against Pseudomonas aeruginosa isolate 762 assessed as reduction of bacterial count at 16 ug/ml within 6 hrs in vitro pharmacodynamic model; assay type: functional

## C[C@@H](O)[C@H]1C(=O)N2C(C(=O)O)=C(S[C@@H]3CN[C@H](C(=O)N(C)C)C3)[C@H](C)[C@H]12 [MEROPENEM]
Klebsiella pneumoniae [1]
  MIC: 2 µg/mL (≈ 5.22 µM)
Klebsiella pneumoniae [2]
  MIC: 8 µg/mL (≈ 20.9 µM)
Klebsiella pneumoniae [3]
  MIC: 64 µg/mL (≈ 167 µM)
Klebsiella pneumoniae [4]
  fT>MIC: 100%
Klebsiella pneumoniae [5]
  fT>MIC: 69%
Klebsiella pneumoniae [6]
  fT>MIC: 69%
Klebsiella pneumoniae [7]
  fT>MIC: 69%
Klebsiella pneumoniae [8]
  fT>MIC: 16%
Klebsiella pneumoniae [9]
  fT>MIC: 38%
Klebsiella pneumoniae [10]
  fT>MIC: 0%
Pseudomonas aeruginosa [11]
  fT>MIC: 75%
Klebsiella pneumoniae [12]
  fT>MIC: 100%
Klebsiella pneumoniae [13]
  fT>MIC: 0%
Pseudomonas aeruginosa [14]
  fT>MIC: 50%
Klebsiella pneumoniae [15]
  fT>MIC: 0%
Klebsiella pneumoniae [16]
  fT>MIC: 0%
Klebsiella pneumoniae [17]
  log10cfu: >3
Klebsiella pneumoniae [18]
  log10cfu: >3
Pseudomonas aeruginosa [19]
  log10cfu: >=3
